The text below walks through data of ChEMBL document CHEMBL3797028, “Novel S1P1 receptor agonists - Part 4: Alkylaminomethyl substituted aryl head groups” (Eur J Med Chem, 2016).

Each structure is given as a SMILES string. Active and inactive are the calls of the source. No cut-off for these calls is given here. A value given as a limit tells only on which side of the number the result lay.

Usually fraction unbound stands for free concentration divided by total concentration. Read a high fraction unbound as much free substance. In general, CL/F refers to the apparent clearance, not corrected for the fraction that reaches the circulation. A word on the EC50: it is the midpoint of the concentration-response curve. By logD is commonly meant the decadic logarithm of the distribution of all forms, ionised or not, between an organic phase and buffer at a given pH. The low end stands for lower lipophilicity, the high end for higher lipophilicity.

A short description of series [1]: Apparent intrinsic clearance in Wistar rat liver microsomes at 1 uM after 2.5 to 15 mins by LC-MS/MS analysis in presence of NADPH. The series is classed as ADME. The settings on record: read-out: CLH(app). The method, boiled down: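 Compound at 1 uM starting concentration was depleted by 0.5 mg/mL rat liver microsomes in 100 mM sodium phosphate pH 7.4 at 37 °C, with shaking under air. Reactions were started with an NADPH-regenerating system. Samples were taken at 0, 2.5, 5, 10 and 15 min, quenched in ice-cold methanol and analysed by LC-MS/MS. CLint,app came from first-order decay fitting.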

In series [2] the target is T1, Sphingosine 1-phosphate receptor 1 (Homo sapiens, UniProt P21453). The series can be described thus: Partial agonist activity at human recombinant S1PR1 expressed in CHO cells by receptor internalization assay. The class given is cell-based.
A short description of series [3]: Fraction unbound in Wistar rat liver microsomes incubated for 6 hrs by LC-MS/MS based equilibrium dialysis method. The series is classed as ADME. An outline of the steps: (§1)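 Rapid equilibrium dialysis was run on a shaker for 6 h at 37 °C. The donor side held rat plasma (pH 7.2–7.6) or 1 mg/mL rat liver microsomes in phosphate buffer pH 7.4. The receiver side held phosphate buffer pH 7.4. Both sides were measured by LC-MS/MS to give free fraction and recovery.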
(In general: Liver microsomes are vesicles of endoplasmic reticulum, rich in cytochrome P450 enzymes.)

For series [4], the system named is Rattus norvegicus. As to the kind of experiment: Change in circulating lymphocyte count in Wistar rat at 10 mg/kg administered as single dose through oral gavage after 24 hrs relative to control. The class given is functional. The method, boiled down:
(§2)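 Male Wistar rats (RccHan:WIST; n = 6) were given a single oral gavage dose of compound in DMSO plus 7.5% succinylated gelatine (final 5% DMSO). Blood lymphocytes were counted just before dosing and at later timepoints. Percent change was calculated per animal relative to the pre-dose value and compared with a vehicle-treated group, reported as the mean. A ±15% change was treated as baseline, and a reduction of about 60% or more as maximal.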

Series [5] is described as follows: Apparent oral clearance in Wistar rat plasma at 1 to 10 mg/kg administered through gavage by LC-MS/MS analysis. The class given is ADME, organism-based. The method, boiled down: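 Male Wistar rats received a single oral gavage dose of compound dissolved in DMSO and added to 7.5% succinylated gelatine in water (final 5% DMSO). EDTA plasma was spun at 3000 g for 10 min at 4 °C and analysed by LC-MS/MS after protein precipitation. Oral clearance was estimated from the plasma concentration–time data. In vivo intrinsic clearance used the well-stirred liver model, assuming complete absorption.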

Series [6] in a line: Plasma concentration in Wistar rat at 10 mg/kg administered as single dose through oral gavage after 24 hrs by LC-MS/MS analysis. The class given is ADME, organism-based. An outline of the steps: (§3)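 Single oral gavage dose to male Wistar rats in DMSO/7.5% succinylated gelatine (final 5% DMSO). Blood was drawn into EDTA at the lymphocyte-count timepoints. Plasma was prepared at 3000 g for 10 min at 4 °C and analysed by LC-MS/MS after protein precipitation.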

Series [7] in a line: Selectivity ratio of EC50 for human recombinant S1PR3 expressed in CHO cell membranes to EC50 for human recombinant S1PR1 expressed in CHO cell membranes. The class given is cell-based. The method, boiled down: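 Compound and membranes are pre-incubated 30 min at rt, then incubated 1 h at rt, filtered and counted. EC50 is the concentration giving 50% of S1P-defined specific binding, as the geometric mean of ≥3 independent duplicate runs. Ratio = EC50 S1PR3/EC50 S1PR1.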

The target of series [8] is T1, Sphingosine 1-phosphate receptor 1. As to the kind of experiment: Agonist activity at human recombinant S1PR1 expressed in CHO cell membranes assessed as [35S]GTPgammaS binding preincubated for 30 mins followed by [35S]GTPgammaS addition measured after 1 hr by topcount analysis. (In general: GTPγS resists hydrolysis and so accumulates on activated G proteins.)
The test system of series [9] is Rattus norvegicus. The series can be described thus: Change in circulating lymphocyte count in Wistar rat at 10 mg/kg administered as single dose through oral gavage after 6 hrs relative to control. The class given is functional. An outline of the steps: as §2
Series [10] in a line: Plasma concentration in Wistar rat at 10 mg/kg administered as single dose through oral gavage after 72 hrs by LC-MS/MS analysis. The series is classed as ADME, organism-based. The method, boiled down: as §3
In series [11] the target is Sphingosine 1-phosphate receptor 3 (Homo sapiens, UniProt Q99500). The series can be described thus: Agonist activity at human recombinant S1PR3 expressed in CHO cell membranes assessed as [35S]GTPgammaS binding preincubated for 30 mins followed by [35S]GTPgammaS addition measured after 1 hr by topcount analysis. The class given is functional. The method, boiled down:
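Membranes from CHO cells expressing recombinant human S1P1 or S1P3 were used. Buffer was 20 mM Hepes pH 7.4, 100 mM NaCl, 5 mM MgCl2, 0.1% fatty-acid-free BSA, 2.5% DMSO and 50 pM 35S-GTPgammaS. GDP was […] for S1P3. Compound was preincubated 30 min at rt, then incubated 1 h at rt with 35S-GTPgammaS. Bound label was collected by filtration and counted. Specific binding was taken against 10 uM S1P. EC50 was the 50%-of-specific-binding concentration, reported as the geometric mean of at least three independent duplicate runs.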

The nature of series [12]: Fraction unbound in Wistar rat plasma incubated for 6 hrs by LC-MS/MS based equilibrium dialysis method. The series is classed as ADME, cell-free. An outline of the steps:
as §1

The species entered for series [13] is Rattus norvegicus. The series can be described thus: Intrinsic clearance in rat liver microsomes scaled to body weight. The following applies: in vitro.
Series [14] concerns Liver microsome. The series can be described thus: Unbound fraction corrected apparent intrinsic clearance in Wistar rat liver microsomes at 1 uM after 2.5 to 15 mins by LC-MS/MS analysis in presence of NADPH. The class given is ADME. The method, boiled down:
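Apparent CLint was measured by microsomal substrate depletion: 1 uM start, 0.5 mg/mL rat liver microsomes, pH 7.4, 37 °C, NADPH-regenerating system, sampling 0–15 min, LC-MS/MS. It was then divided by the unbound microsomal fraction, which was determined by rapid equilibrium dialysis of 1 mg/mL microsomes for 6 h at 37 °C.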

Series [15] is described as follows: Plasma concentration in Wistar rat at 10 mg/kg administered as single dose through oral gavage after 3 hrs by LC-MS/MS analysis. The series is classed as ADME, organism-based. The method, boiled down:
as §3

The nature of series [16]: Plasma concentration in Wistar rat at 10 mg/kg administered as single dose through oral gavage after 6 hrs by LC-MS/MS analysis. The class given is ADME, organism-based. An outline of the steps:
as §3

Series [17] can be described thus: Distribution coefficient, log D between 1-octonol and phosphate buffer at pH 7. The settings on record: 1-octanol/phosphate buffer. The series is classed as physicochemical. An outline of the steps:
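Partition was between 1-octanol and phosphate buffer at pH 7.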

Series [18] concerns Rattus norvegicus. The series can be described thus: Change in circulating lymphocyte count in Wistar rat at 10 mg/kg administered as single dose through oral gavage after 3 hrs relative to control. The series is classed as functional. The method, boiled down:
as §2

T1 sequence (P21453 whole entry): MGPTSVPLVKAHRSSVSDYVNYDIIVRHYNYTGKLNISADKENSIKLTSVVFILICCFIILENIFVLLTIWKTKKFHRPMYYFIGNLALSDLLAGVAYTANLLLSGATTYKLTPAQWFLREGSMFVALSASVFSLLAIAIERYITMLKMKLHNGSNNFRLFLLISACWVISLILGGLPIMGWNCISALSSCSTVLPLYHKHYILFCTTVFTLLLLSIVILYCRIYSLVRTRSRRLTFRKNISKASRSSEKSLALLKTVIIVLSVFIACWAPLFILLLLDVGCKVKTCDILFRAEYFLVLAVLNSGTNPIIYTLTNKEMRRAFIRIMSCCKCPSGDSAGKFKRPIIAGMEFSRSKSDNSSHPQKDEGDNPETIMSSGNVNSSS
Sphingosine 1-phosphate receptor 3, sequence (Q99500 whole entry): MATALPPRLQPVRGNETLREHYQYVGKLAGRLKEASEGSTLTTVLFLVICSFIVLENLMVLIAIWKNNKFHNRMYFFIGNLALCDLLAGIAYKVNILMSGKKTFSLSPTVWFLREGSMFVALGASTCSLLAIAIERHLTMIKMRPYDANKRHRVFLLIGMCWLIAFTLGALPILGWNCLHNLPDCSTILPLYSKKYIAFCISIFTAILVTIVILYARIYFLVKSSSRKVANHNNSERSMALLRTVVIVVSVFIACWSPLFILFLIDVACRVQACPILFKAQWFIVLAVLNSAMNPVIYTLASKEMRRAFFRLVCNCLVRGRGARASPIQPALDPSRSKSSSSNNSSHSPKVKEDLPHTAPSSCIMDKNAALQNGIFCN

As for `CCc1cc(-c2noc(-c3cc(C)cc(CN(C)CC(C)C)c3)n2)cc(C)c1OC[C@@H](O)CNC(=O)CO`, the microsomal CLint at 1 µM in [1] was determined as 20 µL/min/mg. Further, the result in series [2] was inactive. Further, the fraction unbound at 6 h in series [3] was 0.027; in series [12] it was below 0.001. Further, the Activity is -44% in series [4], -53% in series [9] and -52% in series [18]. Moreover, the CL/F in series [5] is 8 mL/min/kg. Besides, the concentration at 24 h in series [6] is 342 ng/mL. For the same molecule, the Ratio EC50 in series [7] amounted to 48. Also, the EC50 in [8] was 0.0021 µM; in series [11], 0.1 µM. The concentration at 72 h in [10] stood at 3.7 ng/mL. The same molecule yielded a CL in [13] of 1330 mL/min/kg. For the same molecule, in series [14], the CL free is 740 µL/min/mg. For the same molecule, in series [15], the concentration at 3 h worked out at 1380 ng/mL. Moreover, the concentration at 6 h in [16] amounted to 1120 ng/mL. The logD in [17] is above 4.1.
